SENP8 block-1 = inhibitors of human SENP8 protease. 330,000 tested, 1.2% active. purified SENP8, Z-RLRGG-aminoluciferin cleavage, luminescence. Q96LD8. inhibition, % at 10 µM; in the data active = inhibition above about 50%
SENP8 block-2 = SENP8 (human) protease inhibition; 360,000 tested, 0.64% active; inhibition, % at 20 µM; recombinant SENP8, Nedd8 substrate fluorescence; Q96LD8; in the data active = inhibition mostly above about 40%, no sharp cut-off; inactive = mostly below about 27%
SENP7 inh = SENP7 protease inhibition; Q9BQF6; recombinant SENP7, Z-RLRGG-aminoluciferin luminescence, 40 min; inhibition, % at 5 µM; 330,000 tested, 1.5% active;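 active = inhibition above about 50% at the single test dose, limit read from the data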;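 note: plate controls were DMSO with enzyme for no effect and no enzyme buffer wells for full effect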
NRP1-CendR mod = alters CendR peptide binding to human NRP-1. FAM-RPARPAR peptide binding to NRP-1, fluorescence polarization. inhibition, % at 25 µM. O14786. 360,000 tested, 0.85% active;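 active = inhibition or corrected inhibition above about 18%, plus a signal ratio from 0.5 to 1.5, limit read from the data, passing the limit was not always enough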
Target sequence (O14786 whole entry, looked up): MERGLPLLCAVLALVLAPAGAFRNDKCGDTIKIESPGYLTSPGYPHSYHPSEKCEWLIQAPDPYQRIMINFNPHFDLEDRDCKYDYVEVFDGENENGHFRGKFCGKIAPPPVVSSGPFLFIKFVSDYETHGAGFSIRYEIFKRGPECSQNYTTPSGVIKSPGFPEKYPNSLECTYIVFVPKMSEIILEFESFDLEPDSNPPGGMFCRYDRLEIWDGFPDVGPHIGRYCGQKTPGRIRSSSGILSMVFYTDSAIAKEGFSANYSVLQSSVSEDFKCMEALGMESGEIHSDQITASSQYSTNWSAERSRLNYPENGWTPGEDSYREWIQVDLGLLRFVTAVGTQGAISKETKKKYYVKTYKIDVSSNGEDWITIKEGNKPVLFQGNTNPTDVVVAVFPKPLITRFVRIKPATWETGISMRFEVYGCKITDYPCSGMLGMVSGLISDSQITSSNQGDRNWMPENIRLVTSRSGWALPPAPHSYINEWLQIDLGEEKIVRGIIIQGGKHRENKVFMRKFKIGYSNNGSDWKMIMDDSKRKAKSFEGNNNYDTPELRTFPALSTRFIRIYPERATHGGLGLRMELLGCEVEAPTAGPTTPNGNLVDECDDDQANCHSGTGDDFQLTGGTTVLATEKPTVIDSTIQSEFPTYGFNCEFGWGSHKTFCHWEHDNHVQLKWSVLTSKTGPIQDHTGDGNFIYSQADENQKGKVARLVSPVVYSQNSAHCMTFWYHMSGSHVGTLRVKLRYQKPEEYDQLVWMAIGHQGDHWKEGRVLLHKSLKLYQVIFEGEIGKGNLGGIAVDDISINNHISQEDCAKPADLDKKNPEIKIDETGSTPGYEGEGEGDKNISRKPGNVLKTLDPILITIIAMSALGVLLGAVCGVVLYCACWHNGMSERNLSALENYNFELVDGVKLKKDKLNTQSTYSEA
SENP1 FRET inh = inhibitors of human SENP1 SUMO protease catalytic domain; Q9P0U3; recombinant SENP1 catalytic domain, CyPet-SUMO1-YPet FRET cleavage; inhibition, % at 10 µM; 360,000 tested, 0.21% active;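 active = inhibition at least 30% at 10 µM, raw YFP signal under a set limit, fluorescence ratio 0.5 to 1.5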;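 note: 0% = enzyme with DMSO and 100% = no enzyme wells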
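Compound: 10 µM single point, 0.5% DMSO; Test system: hSENP1 catalytic domain, recombinant; Timing: 50 min reaction at room temperature; Technique: FRET, CFP and YFP emission; Control set: no-enzyme wells low, DMSO-plus-enzyme wells high control.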
SENP6 block = blocks the human protease SENP6; inhibition, % at 10 µM; 330,000 tested, 1.8% active; Recombinant SENP6 catalytic domain, aminoluciferin luminescence; Q9GZR1;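 active = inhibition above about 50% at the single tested dose, limit read from the data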;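 note: plate controls were DMSO wells with enzyme for no effect and DMSO wells lacking enzyme for full effect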
SENP8 conf = human SENP8 inhibition, confirmed. Recombinant SENP8, Z-RLRGG-aminoluciferin luminescence, 60 min. inhibition, % at 12.5 µM. shares compounds with SENP7 inh. 6,200 tested, 40% active. AID 488912;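 active = mean inhibition across replicates above about 50%, limit read from the data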
SENP6 conf = confirmation of human SENP6 protease inhibitors; shares compounds with SENP7 inh; recombinant SENP6, Z-RLRGG-aminoluciferin luminescence; inhibition, % at 12.5 µM; 6,200 tested, 58% active; AID 488915
SENP7 confirm = human SENP7 inhibition, confirmed; recombinant SENP7, Z-RLRGG-aminoluciferin luminescence, 40 min; shares compounds with SENP7 inh; inhibition, % at 12.5 µM; 6,200 tested, 69% active; AID 488917
Casp3 select = inhibits human caspase-3 in SENP selectivity test. inhibition, % at 12.5 µM. purified caspase-3, Z-DEVD-aminoluciferin luminescence, 60 min. 6,200 tested, 60% active. shares compounds with SENP7 inh. AID 488918;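 active = mean inhibition above about 50%, limit read from the data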;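 note: plate controls were enzyme with DMSO for no effect and wells without caspase-3 for full effect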
SENP luc ctr = interferes with luciferase luminescence in SENP counter-screen; AID 488919; Pre-incubated SENP8/Z-RLRGG-aminoluciferin, luciferase luminescence interference; 6,200 tested, 39% active; inhibition, % at 12.5 µM; shares compounds with SENP7 inh;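 active = mean inhibition above about 50% when retested at one dose, limit read from the data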;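 note: plate controls were DMSO wells with completed reaction for no effect and substrate without enzyme for full effect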
Starred values were filed as active, the others as inactive; nt = no result shown. The list is not random: actives were taken first. Their share in the collection is about 3.3%.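 Rule for the calls, unless noted: active = mean inhibition above about 50% in the one-dose retest (limit read from the data); inactive = the rest.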

SMILES	SENP8 block-1	SENP8 block-2	SENP7 inh	NRP1-CendR mod	SENP1 FRET inh	SENP6 block	SENP8 conf	SENP6 conf	SENP7 confirm	Casp3 select	SENP luc ctr
Cc1ccc2cc(CNC[C@H]3O[C@@H](n4cc(C)c(=O)[nH]c4=O)C[C@@H]3O)c(N3CCOCC3)nc2c1	nt	-74	nt	0	-4	nt	nt	nt	nt	nt	nt
CCOc1ccc(N=NC2C(=O)N(C(N)=S)N=C2C)cc1 (configuration not stated)	93*	14	88*	2	5	97*	71*	97*	102*	97*	90*
Cc1ccc(C(=O)Oc2oc(-c3ccccc3)nc2C=Nc2ccc(N(C)C)cc2)cc1	-13	3	-15	-3	-24	-19	nt	nt	nt	nt	nt
O=C(O)CN1C(=O)/C(=C\c2ccc(OC(=O)c3ccco3)cc2)SC1=S	59*	17	1	-173	39*	71*	66*	62*	79*	83*	69*
COc1ccc(/C=N/N2CCN(c3ccccc3)CC2)cc1Br	15	8	58*	9	1	33	-15	-7	-3	6	-6
Cn1c(NNC(=O)c2ccccc2F)cc(=O)n(C)c1=O	-7	23	-2	13	-136	-2	nt	nt	nt	nt	nt
Cc1cc(C(=O)Nc2ccc(Cl)cc2)c(C)n1-c1ccccc1	89*	7	91*	6	-14	93*	91*	98*	102*	88*	30
O=C(Nc1ccccc1)Nc1ncc([N+](=O)[O-])s1	97*	36	100*	-6	-13	99*	98*	100*	102*	98*	98*
OC(CNCc1ccccc1)Cn1ccc2ccccc21 (configuration not stated)	-13	-5	-9	3	-20	-21	nt	nt	nt	nt	nt
COc1cc(Nc2ncnc(N)n2)cc(OC)c1OC	3	12	5	-4	1	-21	nt	nt	nt	nt	nt
COc1ccc(NC(=O)N2CCc3ccccc32)cc1	86*	13	96*	16	4	95*	93*	93*	99*	94*	91*
Cc1ncoc1C(=O)Nc1cccc(Cl)c1	35	7	64*	9	2	50*	60*	58*	86*	80*	57*
O=C(c1cc2c(ccc3ccccc32)o1)N1CCCCC1	84*	8	91*	-4	3	93*	90*	90*	99*	86*	89*
CCSc1nn2c(=O)c3ccccc3nc2s1	24	17	30	14	4	58*	39	36	70*	76*	47
Cc1ccsc1C(=O)Nc1ccc(OCc2ccccc2)cc1	88*	19	98*	9	-1	91*	1	84*	101*	95*	4
CCOc1ccc(NC(=O)c2ccncc2)cc1	-10	16	-3	7	0	60*	3	-2	10	16	6
CSc1ccccc1C(=O)Nc1ccc(C)c(C)c1	39	-2	68*	0	2	65*	54*	52*	84*	74*	70*
Cc1cc(NC(=O)CSc2nc3c(C)cccc3cc2C#N)no1	17	-12	-3	11	20	-5	nt	nt	nt	nt	nt
COc1cc(/C=C2\C(=O)ON=C2c2ccc(Cl)cc2)ccc1O	-12	nt	-7	nt	nt	-22	nt	nt	nt	nt	nt
CC(=O)CSc1nc2cc3c(cc2cc1C#N)OCCO3	95*	-284	97*	-20	18	91*	84*	87*	58*	86*	27
O=C(Nc1ccc(OCc2ccccc2)cc1)c1ccccc1	5	13	67*	-4	1	29	5	8	8	6	-5
CN1CCN(C2=C(NS(=O)(=O)c3cccs3)C(=O)c3ccccc3C2=O)CC1	9	30	7	-8	-17	17	nt	nt	nt	nt	nt
Cn1c(=O)[nH]c2nnc(-c3ccc(Cl)c(Cl)c3)nc2c1=O	97*	12	97*	-10	9	96*	56*	80*	53*	91*	16
CCOc1ccccc1-c1ccc2nccn2c1	nt	-65	nt	-12	-72	nt	nt	nt	nt	nt	nt
CC(C)Cc1ccc(C(C)CC2=CCC(CN(C)C)C2=O)cc1 (configuration not stated)	nt	13	nt	9	-1	nt	nt	nt	nt	nt	nt
SMILES	SENP8 block-1	SENP8 block-2	SENP7 inh	NRP1-CendR mod	SENP1 FRET inh	SENP6 block	SENP8 conf	SENP6 conf	SENP7 confirm	Casp3 select	SENP luc ctr
COc1ccc(C(=O)Nc2ccc3nc(C)sc3c2)cc1OC	42	0	73*	-15	1	-7	57*	57*	87*	80*	71*
COc1ccc(-c2ccnc(-c3ccc(O)cc3)n2)cc1	-2	4	5	5	1	8	nt	nt	nt	nt	nt
CC1=C(C(=O)N(C(C)C)C(C)C)CC(CC(=O)NCCN2CCOCC2)C(=O)N1Cc1ccc(F)cc1 (configuration not stated)	nt	9	nt	1	1	nt	nt	nt	nt	nt	nt
N#Cc1c[nH]n2c(=O)c3c(nc12)CCCC3	5	nt	-1	nt	nt	0	nt	nt	nt	nt	nt
COc1cc(OC)cc(C(=O)N(Cc2ccco2)c2c(N)n(Cc3ccccc3)c(=O)[nH]c2=O)c1	nt	-22	nt	-10	-16	nt	nt	nt	nt	nt	nt
CN1CCCc2cc(C=O)ccc21	4	-129	8	1	-3	-8	nt	nt	nt	nt	nt
CCC(CC)C(=O)N(C)c1c(C)nc2c(OCc3cccc(OC)c3)cccn12	nt	1	nt	0	-2	nt	nt	nt	nt	nt	nt
O=C(O)/C=C/c1cccc(NC(=O)c2ccc(Cl)cc2)c1	61*	15	59*	-4	2	74*	66*	63*	88*	84*	71*
CCn1c(N)c(C(=O)NCC2CCCO2)sc1=S (configuration not stated)	-5	38	1	-4	2	-6	nt	nt	nt	nt	nt

Compound activity deposited in PubChem by Sanford-Burnham Center for Chemical Genomics.
